ChEMBL document CHEMBL1177716, “Kinesin spindle protein (KSP) inhibitors with 2,3-fused indole scaffolds” (J Med Chem, 2010)
Calls of active or inactive are those of the source.

Tests used:
Sus scrofa = organism: Sus scrofa; test: Inhibition of pig brain topoisomerase 1-mediated supercoiled DNA relaxation after 20 mins by agarose gel electrophoresis analysis
How it was run: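 Supercoiled DNA was incubated with topo I, with or without test compound. Gel lanes included supercoiled DNA alone, DNA plus enzyme without compound, and DNA plus enzyme with camptothecin as the reference inhibitor.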

[1] = target: T1, Chromosome-associated kinesin KIF4A (Homo sapiens) (UniProt O95239); test: Inhibition of KIF-4 ATPase activity at 20 uM
T1 sequence (whole entry): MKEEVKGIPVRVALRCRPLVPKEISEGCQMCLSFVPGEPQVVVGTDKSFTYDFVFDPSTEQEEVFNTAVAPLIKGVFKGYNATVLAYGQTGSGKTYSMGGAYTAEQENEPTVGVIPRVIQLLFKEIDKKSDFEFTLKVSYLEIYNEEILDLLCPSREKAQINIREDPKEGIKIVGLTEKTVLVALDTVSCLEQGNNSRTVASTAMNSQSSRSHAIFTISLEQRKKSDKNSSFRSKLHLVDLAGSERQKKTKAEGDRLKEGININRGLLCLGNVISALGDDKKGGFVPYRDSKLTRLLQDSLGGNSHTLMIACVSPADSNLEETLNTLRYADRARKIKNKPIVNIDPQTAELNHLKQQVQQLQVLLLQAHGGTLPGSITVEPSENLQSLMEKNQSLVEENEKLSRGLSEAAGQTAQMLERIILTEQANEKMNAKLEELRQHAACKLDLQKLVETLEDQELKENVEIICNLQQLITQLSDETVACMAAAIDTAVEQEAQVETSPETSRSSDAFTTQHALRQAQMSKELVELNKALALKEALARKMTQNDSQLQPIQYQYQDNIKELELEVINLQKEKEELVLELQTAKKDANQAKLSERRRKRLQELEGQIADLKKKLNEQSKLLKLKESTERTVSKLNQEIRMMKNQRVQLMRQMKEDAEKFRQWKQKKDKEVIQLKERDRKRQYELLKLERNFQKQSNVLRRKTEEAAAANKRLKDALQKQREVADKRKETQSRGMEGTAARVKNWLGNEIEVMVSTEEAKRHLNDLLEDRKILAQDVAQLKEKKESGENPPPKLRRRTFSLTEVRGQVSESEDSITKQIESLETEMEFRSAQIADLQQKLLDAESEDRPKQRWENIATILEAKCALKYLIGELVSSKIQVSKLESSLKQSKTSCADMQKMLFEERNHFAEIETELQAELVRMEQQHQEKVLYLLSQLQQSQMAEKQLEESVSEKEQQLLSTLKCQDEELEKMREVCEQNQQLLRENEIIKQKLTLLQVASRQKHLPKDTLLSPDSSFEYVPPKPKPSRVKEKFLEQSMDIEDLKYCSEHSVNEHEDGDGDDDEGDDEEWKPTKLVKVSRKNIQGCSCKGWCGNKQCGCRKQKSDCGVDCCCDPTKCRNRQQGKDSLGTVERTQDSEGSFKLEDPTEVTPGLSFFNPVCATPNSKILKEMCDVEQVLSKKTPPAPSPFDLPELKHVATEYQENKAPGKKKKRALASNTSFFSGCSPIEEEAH

[2] = target: T2, Kinesin-like protein KIF22 (Homo sapiens) (UniProt Q14807); test: Inhibition of Kid ATPase activity at 20 uM
T2 sequence (whole entry): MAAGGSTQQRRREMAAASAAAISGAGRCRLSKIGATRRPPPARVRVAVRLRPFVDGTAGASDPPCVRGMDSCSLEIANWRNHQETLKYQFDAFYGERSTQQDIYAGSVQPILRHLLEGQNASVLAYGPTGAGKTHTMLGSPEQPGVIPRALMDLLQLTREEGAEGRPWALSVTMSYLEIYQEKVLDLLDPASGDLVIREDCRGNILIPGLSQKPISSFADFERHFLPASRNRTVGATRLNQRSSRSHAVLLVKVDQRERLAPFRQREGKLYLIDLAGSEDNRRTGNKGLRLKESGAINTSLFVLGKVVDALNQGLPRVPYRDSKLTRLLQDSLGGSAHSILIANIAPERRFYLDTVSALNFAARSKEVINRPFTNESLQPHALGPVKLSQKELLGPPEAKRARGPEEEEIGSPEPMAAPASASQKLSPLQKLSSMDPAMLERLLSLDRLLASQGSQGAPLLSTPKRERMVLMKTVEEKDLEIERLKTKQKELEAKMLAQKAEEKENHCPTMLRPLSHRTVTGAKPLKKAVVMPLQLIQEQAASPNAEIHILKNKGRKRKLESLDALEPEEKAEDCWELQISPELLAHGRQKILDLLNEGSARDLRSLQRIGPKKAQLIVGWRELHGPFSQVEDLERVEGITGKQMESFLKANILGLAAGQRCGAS

Nucleic Acid = test: Induction of supercoiled DNA relaxation after 20 mins by agarose gel electrophoresis analysis; format: nucleic-acid assay

FC(F)(F)c1ccc2[nH]c3ccccc3c2c1
inactive: inhibition (Sus scrofa) | inhibition [1] | inhibition [2] | Activity (Nucleic Acid)

CC(C)(C)c1ccc2c(c1)[nH]c1ccccc12
inactive: inhibition (Sus scrofa) | inhibition [1] | inhibition [2] | Activity (Nucleic Acid)

FC(F)(F)c1ccc2c(c1)[nH]c1ccccc12
inactive: inhibition (Sus scrofa) | inhibition [1] | inhibition [2] | Activity (Nucleic Acid)
